According to ChEMBL document CHEMBL3271933, “Inhibitors of hepatic mixed function oxidase. 3. Inhibition of hepatic microsomal aniline hydroxylase and aminopyrine demethylase by 2,6- and 2,4-dihydroxyphenyl alkyl ketones and related compounds” (J Med Chem, 1977):
Structures can show the parent of a compound that is named as a salt. Activity calls are given as the source filed them. The rule behind the calls is not given here.

Experiments:
Mus musculus [1] = experiment: In vivo inhibition of mixed function oxidase system in mouse assessed as prolongation of hexobarbital-induced sleeping time at 100 mg/kg, ip pretreated for 10 mins followed by hexobarbital-challenge relative to control; set-up: scale not given: the % may be the effect or the level left; conditions: route intraperitoneal
[2] = Inhibition of aniline hydroxylase activity of mixed function oxidase system in Wistar rat liver microsomes assessed as conversion of aniline to p-aminophenol after 10 mins; conditions: read-out: I50
[3] = Inhibition of aminopyrine demethylase activity of mixed function oxidase system in Wistar rat liver microsomes assessed as conversion of aminopyrine to 4-aminoantipyrine after 20 mins; conditions: read-out: I50
In short: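 Microsomes from phenobarbitone-pretreated male Wistar rats, with the same NADPH-generating cofactors. Incubation in 3.0 mL containing aminopyrine 1.5 μmol and 5.6 mg protein in pH 7.4 phosphate, 20 min. 4-Aminoantipyrine formed was assayed. Benzyl ethers added in DMSO; other inhibitors usually in water. I50 taken from 5–7 inhibitor levels, means of duplicates.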

Mus musculus [4] = experiment: In vivo inhibition of mixed function oxidase system in mouse assessed as increase in zoxazolamine-induced paralysis time at 100 mg/kg, ip pretreated for 10 mins followed by zoxazolamine-challenge relative to control; set-up: scale not given: the % may be the effect or the level left; conditions: route intraperitoneal
Rattus norvegicus = species: Rattus norvegicus; experiment: Inhibition of aniline hydroxylase activity of mixed function oxidase system in Wistar rat liver microsomes assessed as conversion of aniline to p-aminophenol at 10^-3 M after 10 mins

IC50 [2] | IC50 [3] | inhibition (Rattus norvegicus) | SMILES | Activity (Mus musculus [1]) | Activity (Mus musculus [4])
200 µM | 90 µM | – | COc1cccc(O)c1C(C)=O | 233% | –
390 µM | 320 µM | – | CC(=O)c1ccccc1O | – | –
190 µM | 80 µM | – | CC(=O)c1c(O)cccc1OCc1ccccc1 | 170% | 156%
– | 170 µM | inactive | CCC(=O)c1ccc(OC)cc1O | – | –
290 µM | 6 µM | – | CCCC(C(=O)OCCN(CC)CC)(c1ccccc1)c1ccccc1 [PROADIFEN HYDROCHLORIDE] | – | –
200 µM | 650 µM | – | O=Cc1c(O)cccc1O | – | –
210 µM | 140 µM | – | CC(=O)c1c(O)cccc1O | 190% | 164%
1400 µM | 1100 µM | – | O=Cc1ccc(O)cc1O | – | –
700 µM | 520 µM | – | CC(=O)c1ccc(O)cc1O | 127% | 77%
750 µM | 160 µM | – | CCC(=O)c1ccc(O)cc1O | – | –

SMILES | IC50 [2] | IC50 [3] | inhibition (Rattus norvegicus) | Activity (Mus musculus [1]) | Activity (Mus musculus [4])
CCCCOCCOCCOCc1cc2c(cc1CCC)OCO2 [PIPERONYL BUTOXIDE] | 420 µM | 420 µM | – | – | –
